Assay results reported in ChEMBL document CHEMBL3414532 (J Med Chem, 2015).

What was measured:
[1] = target: T1, Human immunodeficiency virus type 1 reverse transcriptase (Human immunodeficiency virus 1, UniProt Q72547); assay: Inhibition of HIV1 recombinant reverse transcriptase associated catalytically active RNase H domain assessed as reduction in DNA 3' end directed cleavage using HTS-2 RNA/DNA duplex substrate by fluorescence assay
[2] = target: T1, Human immunodeficiency virus type 1 reverse transcriptase; assay: Inhibition of HIV1 recombinant reverse transcriptase associated catalytically active RNase H domain assessed as reduction in RNA 5' end directed cleavage using HTS-3 RNA/DNA duplex substrate by fluorescence assay
[3] = target: T1, Human immunodeficiency virus type 1 reverse transcriptase; assay: Inhibition of reconstituted HIV1 RNase H using RNA/DNA duplex substrate by fluorescence assay
[4] = target: T1, Human immunodeficiency virus type 1 reverse transcriptase; assay: Inhibition of HIV1 recombinant reverse transcriptase polymerase activity using [3H]TTP and poly(rA)-oligo(dT)16 substrate incubated for 20 mins by liquid scintillation spectrometry
How it was run: (§1)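 HIV RT (WT or NNRTI-resistant mutant, 10 nM) added to start reaction with 10 μM [3H]-TTP and 40 nM poly(rA)-oligo(dT)16 in 50 mM Tris-HCl pH 7.4, 60 mM KCl, 5 mM MgCl2; 20 min at 37 °C. Quenched with ice-cold 10% TCA/20 mM sodium pyrophosphate, glass-fiber filtered, washed with TCA and ethanol; incorporation counted by scintillation.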

[5] = target: T2, Human immunodeficiency virus type 1 reverse transcriptase (Human immunodeficiency virus 1, UniProt Q72547, Y181C); assay: Inhibition of HIV1 reverse transcriptase Y181C mutant associated RNase H domain activity assessed as reduction in internal cleavage using HTS-1 RNA/DNA duplex substrate by fluorescence assay
[6] = target: T2, Human immunodeficiency virus type 1 reverse transcriptase; assay: Inhibition of HIV1 reverse transcriptase Y181C mutant polymerase activity using [3H]TTP and poly(rA)-oligo(dT)16 substrate incubated for 20 mins by liquid scintillation spectrometry; how it was run: as §1
[7] = target: T3, Human immunodeficiency virus type 1 reverse transcriptase (Human immunodeficiency virus 1, UniProt Q72547, K103N/L100I); assay: Inhibition of HIV1 reverse transcriptase L100I/K103N mutant associated RNase H domain activity assessed as reduction in internal cleavage using HTS-1 RNA/DNA duplex substrate by fluorescence assay
[8] = target: T3, Human immunodeficiency virus type 1 reverse transcriptase; assay: Inhibition of HIV1 reverse transcriptase L100I/K103N mutant polymerase activity using [3H]TTP and poly(rA)-oligo(dT)16 substrate incubated for 20 mins by liquid scintillation spectrometry; how it was run: as §1
[9] = Inhibition of Moloney murine leukemia virus reverse transcriptase associated RNase H pre-incubated for 10 mins before HTS-1 RNA/DNA duplex substrate addition by fluorescence assay
How it was run: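 Preincubated 10 min at room temperature, then started with 100 nM HTS-1 duplex. IC50 at curve midpoint; duplicates, at least two experiments.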

Gag-Pol polyprotein = Gag-Pol polyprotein (Moloney murine leukemia virus isolate Shinnick, UniProt P03355); assay: Inhibition of Moloney murine leukemia virus reverse transcriptase polymerase activity using Td100/Pd18 DNA-DNA substrate incubated for 30 mins by fluorescence assay
[10] = target: Human immunodeficiency virus type 1 integrase (Human immunodeficiency virus 1, UniProt Q7ZJM1); assay: Inhibition of HIV integrase pre-incubated for 10 mins before DNA substrate addition
How it was run: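 Strand transfer assay: 1 μM HIV integrase in 10 mM HEPES pH 7.5, 10% glycerol, 10 mM MnCl2, 1 mM DTT, with compound at 0.13–100 μM final in duplicate, preincubated 10 min at 25 °C. Started with biotin/Cy5-labelled oligo duplex, run 30 min at 37 °C, stopped with EDTA. Mean ± SD from at least three experiments.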

[11] = Selectivity index, ratio of IC50 for HIV integrase to IC50 for HIV1 recombinant reverse transcriptase associated catalytically active RNase H-mediated domain internal cleavage activity
[12] = target: T1, Human immunodeficiency virus type 1 reverse transcriptase; assay: Inhibition of HIV1 recombinant reverse transcriptase associated catalytically active RNase H domain assessed as reduction in internal cleavage using HTS-1 RNA/DNA duplex substrate by fluorescence assay
[13] = Inhibition of Escherichia coli RNase H pre-incubated for 10 mins before HTS-1 RNA/DNA duplex substrate addition by fluorescence assay
How it was run: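 E. coli RNase H at 4 nM with 6 mM MgCl2 and inhibitor at 1, 7 or 30 μM (2% DMSO final) in 50 mM Tris pH 7.8, 50 mM NaCl. Preincubated 10 min at room temperature, then started with 100 nM HTS-1 (fluorescein/Dabcyl RNA/DNA duplex). IC50 taken at curve midpoint; duplicates, at least two independent experiments.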

[14] = target: T2, Human immunodeficiency virus type 1 reverse transcriptase; assay: Inhibition of HIV1 reverse transcriptase Y181C mutant associated RNase H domain activity assessed as reduction in reduction in DNA 3' end directed cleavage using HTS-2 RNA/DNA duplex substrate by fluorescence assay
[15] = target: T3, Human immunodeficiency virus type 1 reverse transcriptase; assay: Inhibition of HIV1 reverse transcriptase L100I/K103N mutant associated RNase H domain activity assessed as reduction in reduction in DNA 3' end directed cleavage using HTS-2 RNA/DNA duplex substrate by fluorescence assay
[16] = test system: Human immunodeficiency virus; assay: Antiviral activity against HIV infected in human HeLa P4/R5 cells pre-incubated for 16 hrs before virus infection and measured 48 hrs post virus infection by fluorescence-based beta-galactosidase detection assay; assay type: functional, organism-based; details: Human immunodeficiency virus 1, P4/R5
How it was run: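 P4R5 indicator cells (expressing CD4, CXCR4, CCR5 and an HIV LTR-driven β-galactosidase reporter) seeded at 5 × 10^3 per well in DMEM/10% FBS with puromycin (0.5 μg/mL). Drug added 16 h before HIV exposure, then 48 h further incubation. Single replication cycle; infection read by fluorescence-based β-galactosidase detection. Highest concentration tested 50 μM; values are averages of two determinations.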

[17] = Toxicity against human HeLa P4/R5 cells; assay type: cell-based
[18] = Therapeutic index, ratio of CC50 for human HeLa P4/R5 cells to EC50 for HIV infected in human HeLa P4/R5 cells; assay type: cell-based; details: read-out: Ratio CC50/EC50

Sequence of Human immunodeficiency virus type 1 integrase (Q7ZJM1 whole entry): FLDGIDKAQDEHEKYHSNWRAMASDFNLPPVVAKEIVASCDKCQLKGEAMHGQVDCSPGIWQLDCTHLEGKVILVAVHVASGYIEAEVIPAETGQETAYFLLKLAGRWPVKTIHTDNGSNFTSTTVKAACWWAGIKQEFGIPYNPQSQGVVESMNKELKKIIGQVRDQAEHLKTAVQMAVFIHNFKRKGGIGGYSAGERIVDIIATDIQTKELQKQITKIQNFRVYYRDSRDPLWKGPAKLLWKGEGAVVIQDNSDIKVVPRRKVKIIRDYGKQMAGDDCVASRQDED

SMILES	IC50 [1]	IC50 [2]	IC50 [3]	IC50 [4]	IC50 [5]	IC50 [6]	IC50 [7]	IC50 [8]	IC50 [9]	IC50 (Gag-Pol polyprotein)	IC50 [10]	Ratio IC50 [11]	IC50 [12]	IC50 [13]	IC50 [14]	IC50 [15]	EC50 [16]	CC50 ([17]; HeLa P4/R5 cells)	selectivity ratio [18]	CC50 ([17]; p4/r5)
NS(=O)(=O)c1ccc(-c2ccc(Cc3ccc4c(c3)CC(=O)N(O)C4=O)cc2)cc1	500 nM	500 nM	400 nM	500 nM	200 nM	300 nM	400 nM	200 nM	> 30000 nM	2400 nM	3600 nM	9	400 nM	2500 nM	300 nM	300 nM				
O=C1Cc2cc(Cc3ccc(-c4ccncc4)cc3)ccc2C(=O)N1O			800 nM						> 30000 nM					4000 nM						
O=C1Cc2cc(Cc3ccc(-c4cccs4)cc3)ccc2C(=O)N1O	2000 nM	2700 nM	700 nM	1500 nM							> 100000 nM		2700 nM				13000 nM	> 50000 nM	> 4	
O=C1Cc2cc(Cc3ccc(-c4ccc(F)cc4)cc3)ccc2C(=O)N1O	4900 nM	5000 nM	2800 nM						> 30000 nM		> 100000 nM		5400 nM	2900 nM			10000 nM			
N#Cc1ccc(-c2ccc(Cc3ccc4c(c3)CC(=O)N(O)C4=O)cc2)cc1	900 nM	900 nM	500 nM						> 30000 nM		> 100000 nM		900 nM	3200 nM			13000 nM	> 50000 nM		
COc1ccc(-c2ccc(Cc3ccc4c(c3)CC(=O)N(O)C4=O)cc2)cc1																	10000 nM			
NC(=O)c1ccc(-c2ccc(Cc3ccc4c(c3)CC(=O)N(O)C4=O)cc2)cc1			1500 nM																	
O=C1Cc2cc(Cc3ccc(Cl)cc3)ccc2C(=O)N1O									> 30000 nM		4400 nM									
O=C1Cc2cc(Cc3ccc(-c4ccccc4)cc3)ccc2C(=O)N1O	600 nM	900 nM	500 nM						> 30000 nM		> 100000 nM		800 nM	3400 nM			3000 nM			50000 nM
CS(=O)(=O)c1ccc(-c2ccc(Cc3ccc4c(c3)CC(=O)N(O)C4=O)cc2)cc1									> 30000 nM					7200 nM						
O=C1Cc2cc(Cc3ccc(-c4ccc(F)cc4F)cc3)ccc2C(=O)N1O	900 nM	1400 nM	700 nM	2000 nM							> 100000 nM		1500 nM				13000 nM	> 50000 nM	> 4	
O=C1Cc2cc(Cc3ccc(C4CC4)cc3)ccc2C(=O)N1O	800 nM	900 nM	900 nM						> 30000 nM		3800 nM		600 nM							
O=C1Cc2cc(Cc3ccc(F)cc3)ccc2C(=O)N1O	800 nM	1200 nM	500 nM	2300 nM							36000 nM	28	1300 nM				13000 nM	> 50000 nM	> 4	
O=C1Cc2cc(Cc3ccc(C(F)(F)F)cc3)ccc2C(=O)N1O	1100 nM	2000 nM	1200 nM						> 30000 nM		> 100000 nM		1500 nM				6200 nM			50000 nM
O=C1Cc2cc(Cc3ccccc3)ccc2C(=O)N1O	1400 nM	1100 nM	1100 nM	1700 nM					> 30000 nM	3200 nM	3800 nM	2.9	1300 nM	6500 nM						
COc1ccc(-c2ccc(Cc3ccc4c(c3)CC(=O)N(O)C4=O)cc2)cc1F	1800 nM	1200 nM	700 nM	1900 nM							> 100000 nM		2200 nM				13000 nM	> 50000 nM	> 4	
